Here are results for eleven compounds from ChEMBL document CHEMBL4219101, “Discovery of 18β-glycyrrhetinic acid conjugated aminobenzothiazole derivatives as Hsp90-Cdc37 interaction disruptors that inhibit cell migration and reverse drug resistance” (Bioorg Med Chem, 2018).

As a reminder, the IC50 is the point on the concentration scale where inhibition reaches its midpoint. Read a low IC50 as greater potency.

One test relates to A549. In words: Antiproliferative activity against human A549 cells after 48 hrs by MTT assay. To be noted: A549, 48 h. The format is functional, cell-based. In a few lines: (§1)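 Cells in log phase seeded at about 1.0 × 10^5 cells/mL in 96-well plates, left 12 h at 37 °C, 5% CO2. Compounds dissolved in DMSO, added at 2.5, 5, 10, 20 and 50 µM, 48 h exposure. Absorbance read at 570/630 nm dual wavelength. Survival expressed relative to negative control. IC50 by Bliss method (n = 5), tests done in triplicate.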
(Formazan colour is commonly taken as a measure of viable cells.)

Another test deals with MCF7. In words: Antiproliferative activity against human MCF7 cells after 48 hrs by MTT assay. The format is functional, cell-based. To be noted: MCF7, 48 h. In a few lines: as §1
For the next test, the system named is HepG2. The test is described as follows: Antiproliferative activity against human HepG2 cells after 48 hrs by MTT assay. To be noted: HepG2, 48 h. The format is functional, cell-based. The method, boiled down: as §1
Test [1] is described as follows: Inhibition of His-tagged full-length Hsp90 (unknown origin)/GST-tagged Cdc37M (unknown origin) interaction after 1 hr by HTRF assay. Further details: species or system Homo sapiens. The method, boiled down:
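TR-FRET in PBS containing 400 mM KF, pH 7.3. His-tagged full-length Hsp90 and GST-Cdc37M, each 250 nM final, incubated with compound for 1 h at 37 °C. Anti-GST-Cryptate and anti-6His-XL665 then added for a further 0.5 h at 37 °C. Excitation 320 nm, emission 665/620 nm, reported as ratio ×10,000. Negative and blank controls run in each assay.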
(TR-FRET usually uses a lanthanide donor and a delayed reading to cut background.)

The test system of a further test is HCT-116. In words: Antiproliferative activity against human HCT116 cells after 48 hrs by MTT assay. The test is classed as functional, cell-based. To be noted: HCT-116, 48 h. In a few lines: as §1

On to `CC1(C)[C@@H](O)CC[C@]2(C)[C@H]3C(=O)C=C4[C@@H]5C[C@@](C)(C(=O)O)CC[C@]5(C)CC[C@@]4(C)[C@]3(C)CC[C@@H]12` [ENOXOLONE], for which the IC50 in the test on A549 was found to be 84.2 µM; in the test with MCF7 it was 74.8 µM; in the test on HepG2, 94.5 µM; in test [1], 78.4 µM; with HCT-116, 91.2 µM.

Consider `CC(=O)O[C@H]1CC[C@]2(C)[C@H]3C(=O)C=C4[C@@H]5C[C@@](C)(C(=O)Nc6nc7c(Br)cccc7s6)CC[C@]5(C)CC[C@@]4(C)[C@]3(C)CC[C@H]2C1(C)C`, for which the IC50 (with A549; in the test on MCF7; in the test on HepG2; in test [1]; in the test with HCT-116) was > 100 µM in each case.

Regarding `CC1(C)[C@@H](O)CC[C@]2(C)[C@H]3C(=O)C=C4[C@@H]5C[C@@](C)(C(=O)Nc6nc7ccc(Br)cc7s6)CC[C@]5(C)CC[C@@]4(C)[C@]3(C)CC[C@@H]12`, the IC50 came out at 33.4 µM with A549; 33.8 µM with MCF7; 39.5 µM in the test on HepG2; 41.3 µM in test [1]; 37.4 µM with HCT-116.

In the case of `CC1(C)[C@@H](O)CC[C@]2(C)[C@H]3C(=O)C=C4[C@@H]5C[C@@](C)(C(=O)Nc6nc7ccc(F)cc7s6)CC[C@]5(C)CC[C@@]4(C)[C@]3(C)CC[C@@H]12`, the IC50 was determined as 32.2 µM in the test with A549; 31.1 µM in the test with MCF7; 36.4 µM with HepG2; 32.3 µM in test [1]; 31.5 µM with HCT-116.

Take `CC(=O)O[C@H]1CC[C@]2(C)[C@H]3C(=O)C=C4[C@@H]5C[C@@](C)(C(=O)Nc6nc7c(Cl)cccc7s6)CC[C@]5(C)CC[C@@]4(C)[C@]3(C)CC[C@H]2C1(C)C`: the IC50 (in the test with A549; in the test with MCF7; in the test with HepG2; in test [1]; with HCT-116) was > 100 µM in each case.

Take `CC1(C)[C@@H](O)CC[C@]2(C)[C@H]3C(=O)C=C4[C@@H]5C[C@@](C)(C(=O)Nc6nc7c(F)cccc7s6)CC[C@]5(C)CC[C@@]4(C)[C@]3(C)CC[C@@H]12`: the IC50 was 36.5 µM in the test on A549; 41.2 µM with MCF7; 45.6 µM with HepG2; 45.7 µM in test [1]; 42.5 µM with HCT-116.

As to `CCOC(=O)[C@@]1(C)CC[C@]2(C)CC[C@]3(C)C(=CC(=O)[C@@H]4[C@@]5(C)CC[C@H](OC(=O)CCC(=O)Nc6nc7ccc(OC)cc7s6)C(C)(C)[C@@H]5CC[C@]43C)[C@@H]2C1`, the half-inhibitory concentration (IC50) in the test on A549 turned out to be 15.5 µM; in the test with MCF7 it was 18.5 µM; in the test with HepG2, 20.4 µM; in test [1], 8.24 µM; with HCT-116 it was 21.3 µM.

Take `CCOC(=O)[C@@]1(C)CC[C@]2(C)CC[C@]3(C)C(=CC(=O)[C@@H]4[C@@]5(C)CC[C@H](OC(=O)CCC(=O)Nc6nc7ccc(C)cc7s6)C(C)(C)[C@@H]5CC[C@]43C)[C@@H]2C1`: the IC50 with A549 stood at 19.1 µM; in the test with MCF7 it was 22.5 µM; with HepG2, 27.5 µM; in test [1], 14.9 µM; in the test with HCT-116 it was 23.6 µM.

`CC1(C)[C@@H](O)CC[C@]2(C)[C@H]3C(=O)C=C4[C@@H]5C[C@@](C)(C(=O)Nc6nc7c(Br)cccc7s6)CC[C@]5(C)CC[C@@]4(C)[C@]3(C)CC[C@@H]12`: the IC50 (in the test with A549; in the test with MCF7; in the test with HepG2; in test [1]; with HCT-116) was > 100 µM each time.

Take `Cc1ccc2nc(NC(=O)[C@@]3(C)CC[C@]4(C)CC[C@]5(C)C(=CC(=O)[C@@H]6[C@@]7(C)CC[C@H](O)C(C)(C)[C@@H]7CC[C@]65C)[C@@H]4C3)sc2c1`: the IC50 in the test on A549 was determined as 22.4 µM; in the test with MCF7, 23.2 µM; in the test with HepG2, 27.6 µM; in test [1], 83.2 µM; with HCT-116, 18.7 µM.

Take `O=c1[nH]cc(F)c(=O)[nH]1` [FLUOROURACIL]: the IC50 with A549 came to 19.5 µM; in the test on MCF7, 15.8 µM; in the test on HepG2 it was 23.6 µM; in the test on HCT-116, 17.2 µM.
